By IC50 is commonly meant the midpoint of a concentration-inhibition curve. What is called inhibition is the drop in the measured response relative to a control, in per cent.

For 6 compounds, IC50 and inhibition results are on record in ChEMBL document CHEMBL4118152, “Discovery of Potent and Selective Periphery-Restricted Quinazoline Inhibitors of the Cyclic Nucleotide Phosphodiesterase PDE1” (J Med Chem, 2018).

Activity calls are given as the source filed them. The calls are words filed in the database; no cut-off is given here.

Assay [1] concerns the target Dual specificity calcium/calmodulin-dependent 3',5'-cyclic nucleotide phosphodiesterase 1B (Homo sapiens, UniProt Q01064). Kind of assay: Inhibition of full length recombinant human PDE1B1 using 3',5'-[3H]cAMP as substrate after 30 mins by scintillation proximity assay. Put shortly:
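Enzymes were human except PDE6A, which was bovine. Each was assayed with cAMP or cGMP substrate, as appropriate to the enzyme, at concentrations below 1/3 of Km. IC50 values are mean ± SEM from n = 3 or more.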
(In general: In a scintillation proximity assay essentially only radioactivity close to the scintillant gives light.)

In assay [2] the target is Dual specificity calcium/calmodulin-dependent 3',5'-cyclic nucleotide phosphodiesterase 1A (Homo sapiens, UniProt P54750). Kind of assay: Inhibition of full length recombinant human PDE1A using 3',5'-[3H]cAMP as substrate after 30 mins by scintillation proximity assay. Put shortly:
(§1)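 Human recombinant enzymes; substrate held below 1/3 of Km. IC50 reported as mean ± SEM of at least 3 determinations.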

For assay [3], the target named is T1, Dual specificity calcium/calmodulin-dependent 3',5'-cyclic nucleotide phosphodiesterase 1C (Homo sapiens, UniProt Q14123). Briefly: Inhibition of full length recombinant human PDE1C using 3',5'-[3H]cAMP as substrate after 30 mins by scintillation proximity assay. The procedure, abridged:
as §1

Assay [4] relates to HEK293. Briefly: Inhibition of recombinant human PDE3 expressed in HEK293 cells using 3',5'-[3H]cAMP as substrate at 1 uM. Put shortly: (§2)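 Recombinant enzymes were assayed for hydrolysis of cAMP or cGMP, with substrate at 0.1 µM. The inhibitor was tested at 1.0 µM.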
In assay [5] the target is T2, cGMP-specific 3',5'-cyclic phosphodiesterase (Homo sapiens, UniProt O76074). Briefly: Inhibition of recombinant human PDE5 expressed in HEK293 cells using 3',5'-[3H]cGMP as substrate at 1 uM. Put shortly: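 Recombinant enzymes were tested at 1.0 µM inhibitor with cAMP or cGMP substrate at 0.1 µM. Read-out is hydrolytic activity relative to control.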
The target of assay [6] is T1, Dual specificity calcium/calmodulin-dependent 3',5'-cyclic nucleotide phosphodiesterase 1C. Kind of assay: Inhibition of recombinant C-terminal FLAG tagged human PDE1C expressed in HEK293 cells using 3',5'-[3H]cAMP as substrate.
Assay [7] concerns the target T3, cGMP-inhibited 3',5'-cyclic phosphodiesterase 3A (Homo sapiens, UniProt Q14432). Kind of assay: Inhibition of recombinant human PDE3A expressed in HEK293 cells using 3',5'-[3H]cAMP as substrate. Put shortly:
as §2

The target in assay [8] is T1, Dual specificity calcium/calmodulin-dependent 3',5'-cyclic nucleotide phosphodiesterase 1C. Kind of assay: Inhibition of recombinant C-terminal FLAG tagged human PDE1C expressed in HEK293 cells using 3',5'-[3H]cGMP as substrate.
Assay [9] deals with T3, cGMP-inhibited 3',5'-cyclic phosphodiesterase 3A. Kind of assay: Inhibition of recombinant human PDE3A expressed in HEK293 cells using 3',5'-[3H]cGMP as substrate. Put shortly:
as §2

Assay [10] concerns the target T2, cGMP-specific 3',5'-cyclic phosphodiesterase. Kind of assay: Inhibition of recombinant human PDE5A expressed in HEK293 cells using 3',5'-[3H]cGMP as substrate. The procedure, abridged: as §2
For assay [11], the target named is T3, cGMP-inhibited 3',5'-cyclic phosphodiesterase 3A. Briefly: Inhibition of PDE3A in soluble protein extracts of human myocardium using 3',5'-[3H]cGMP as substrate at 1 uM relative to control.
For assay [12], the target named is T2, cGMP-specific 3',5'-cyclic phosphodiesterase. Briefly: Inhibition of PDE5A in soluble protein extracts of human myocardium using 3',5'-[3H]cGMP as substrate at 1 uM relative to control.
Assay [13] deals with T3, cGMP-inhibited 3',5'-cyclic phosphodiesterase 3A. Kind of assay: Inhibition of PDE3A in soluble protein extracts of human myocardium using 3',5'-[3H]cAMP as substrate at 1 uM relative to control.
Assay [14] deals with T2, cGMP-specific 3',5'-cyclic phosphodiesterase. Kind of assay: Inhibition of PDE5A in soluble protein extracts of human myocardium using 3',5'-[3H]cAMP as substrate at 1 uM relative to control.
Assay [15] has as its target T3, cGMP-inhibited 3',5'-cyclic phosphodiesterase 3A. Briefly: Inhibition of PDE3A in soluble protein extracts of human myocardium assessed as Ca2+/calmodulin stimulated substrate hydrolysis using 3',5'-[3H]cGMP as substrate relative to control. To be noted: concentration not given here. The procedure, abridged: (§3)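 Soluble protein extracts from human left ventricle, test agent 1.0 µM, [3H]cAMP or [3H]cGMP substrate at 0.1 µM. Total activity was measured with CaCl2 plus exogenous calmodulin, and a parallel reaction was run with the Ca2+ chelator EGTA. Ca2+/calmodulin-dependent activity is total minus the EGTA activity; inhibition is given relative to control.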

Assay [16] has as its target T2, cGMP-specific 3',5'-cyclic phosphodiesterase. Briefly: Inhibition of PDE5A in soluble protein extracts of human myocardium assessed as Ca2+/calmodulin stimulated substrate hydrolysis using 3',5'-[3H]cGMP as substrate relative to control. To be noted: concentration not given here. The procedure, abridged:
as §3

In assay [17] the target is T3, cGMP-inhibited 3',5'-cyclic phosphodiesterase 3A. Briefly: Inhibition of PDE3A in soluble protein extracts of human myocardium assessed as Ca2+/calmodulin stimulated substrate hydrolysis using 3',5'-[3H]cAMP as substrate relative to control. To be noted: concentration not given here. The procedure, abridged:
as §3

The target of assay [18] is T2, cGMP-specific 3',5'-cyclic phosphodiesterase. Kind of assay: Inhibition of PDE5A in soluble protein extracts of human myocardium assessed as Ca2+/calmodulin stimulated substrate hydrolysis using 3',5'-[3H]cAMP as substrate relative to control. The settings on record: concentration not given here. Put shortly:
as §3

T1 sequence (Q14123 whole entry): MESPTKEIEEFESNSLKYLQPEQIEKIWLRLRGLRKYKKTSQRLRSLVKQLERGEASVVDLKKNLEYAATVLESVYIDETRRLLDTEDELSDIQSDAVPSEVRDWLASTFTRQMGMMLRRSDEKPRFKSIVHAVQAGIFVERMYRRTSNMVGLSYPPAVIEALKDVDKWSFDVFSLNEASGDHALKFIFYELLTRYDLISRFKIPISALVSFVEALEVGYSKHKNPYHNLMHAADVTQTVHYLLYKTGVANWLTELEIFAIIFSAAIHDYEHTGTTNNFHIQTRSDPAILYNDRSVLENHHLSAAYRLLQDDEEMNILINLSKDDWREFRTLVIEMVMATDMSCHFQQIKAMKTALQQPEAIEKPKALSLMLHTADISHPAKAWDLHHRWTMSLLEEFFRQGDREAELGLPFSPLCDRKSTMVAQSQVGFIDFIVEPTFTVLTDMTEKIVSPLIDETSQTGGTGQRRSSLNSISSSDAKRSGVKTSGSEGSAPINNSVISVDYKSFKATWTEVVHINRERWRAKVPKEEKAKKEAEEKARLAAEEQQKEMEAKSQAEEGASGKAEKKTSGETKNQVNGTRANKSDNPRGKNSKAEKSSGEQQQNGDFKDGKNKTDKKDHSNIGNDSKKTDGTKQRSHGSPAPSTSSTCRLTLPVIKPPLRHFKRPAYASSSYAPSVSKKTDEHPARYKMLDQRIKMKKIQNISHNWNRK
Sequence of Dual specificity calcium/calmodulin-dependent 3',5'-cyclic nucleotide phosphodiesterase 1B (Q01064 whole entry): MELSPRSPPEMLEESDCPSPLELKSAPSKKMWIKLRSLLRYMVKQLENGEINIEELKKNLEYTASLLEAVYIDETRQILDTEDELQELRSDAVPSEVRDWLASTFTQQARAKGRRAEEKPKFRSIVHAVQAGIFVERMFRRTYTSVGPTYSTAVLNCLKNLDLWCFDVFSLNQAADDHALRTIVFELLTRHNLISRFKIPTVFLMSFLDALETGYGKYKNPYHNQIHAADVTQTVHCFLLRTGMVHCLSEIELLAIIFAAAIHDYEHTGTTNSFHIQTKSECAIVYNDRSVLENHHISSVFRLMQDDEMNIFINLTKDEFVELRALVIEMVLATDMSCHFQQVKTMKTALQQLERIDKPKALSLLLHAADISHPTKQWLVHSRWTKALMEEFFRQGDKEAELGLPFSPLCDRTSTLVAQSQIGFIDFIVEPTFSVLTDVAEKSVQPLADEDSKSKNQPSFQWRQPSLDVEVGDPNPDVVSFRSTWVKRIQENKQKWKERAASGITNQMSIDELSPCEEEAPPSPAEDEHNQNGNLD
T3 sequence (Q14432 whole entry): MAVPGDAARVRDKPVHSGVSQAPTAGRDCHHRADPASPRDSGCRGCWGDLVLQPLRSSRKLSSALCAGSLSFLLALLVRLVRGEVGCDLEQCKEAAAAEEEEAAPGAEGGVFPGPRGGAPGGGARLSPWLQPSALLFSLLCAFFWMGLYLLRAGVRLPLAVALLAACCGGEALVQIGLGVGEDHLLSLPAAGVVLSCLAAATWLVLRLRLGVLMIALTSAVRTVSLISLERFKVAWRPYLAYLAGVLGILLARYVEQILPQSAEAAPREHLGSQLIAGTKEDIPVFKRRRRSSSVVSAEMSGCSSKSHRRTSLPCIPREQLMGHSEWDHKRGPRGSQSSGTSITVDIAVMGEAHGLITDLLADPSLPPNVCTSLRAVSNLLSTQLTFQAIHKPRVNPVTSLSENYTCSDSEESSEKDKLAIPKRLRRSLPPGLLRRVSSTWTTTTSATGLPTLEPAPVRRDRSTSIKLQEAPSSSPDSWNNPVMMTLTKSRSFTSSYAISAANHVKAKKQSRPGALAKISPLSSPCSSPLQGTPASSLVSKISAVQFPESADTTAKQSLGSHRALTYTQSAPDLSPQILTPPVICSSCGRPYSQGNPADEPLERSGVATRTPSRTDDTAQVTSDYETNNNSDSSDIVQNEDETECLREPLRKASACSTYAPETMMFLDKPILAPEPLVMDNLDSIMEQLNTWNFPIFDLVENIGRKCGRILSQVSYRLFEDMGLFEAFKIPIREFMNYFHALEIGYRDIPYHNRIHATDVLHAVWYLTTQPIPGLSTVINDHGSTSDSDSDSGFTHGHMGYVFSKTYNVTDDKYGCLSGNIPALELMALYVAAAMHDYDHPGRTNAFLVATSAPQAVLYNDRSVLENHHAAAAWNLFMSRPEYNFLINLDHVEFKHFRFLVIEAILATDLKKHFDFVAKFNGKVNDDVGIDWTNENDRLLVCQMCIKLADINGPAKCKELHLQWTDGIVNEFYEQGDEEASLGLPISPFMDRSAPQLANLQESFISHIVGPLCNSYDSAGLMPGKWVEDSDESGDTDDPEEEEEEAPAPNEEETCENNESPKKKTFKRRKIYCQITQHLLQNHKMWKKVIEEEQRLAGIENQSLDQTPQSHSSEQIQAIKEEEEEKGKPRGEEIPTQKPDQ
Sequence of Dual specificity calcium/calmodulin-dependent 3',5'-cyclic nucleotide phosphodiesterase 1A (P54750 whole entry): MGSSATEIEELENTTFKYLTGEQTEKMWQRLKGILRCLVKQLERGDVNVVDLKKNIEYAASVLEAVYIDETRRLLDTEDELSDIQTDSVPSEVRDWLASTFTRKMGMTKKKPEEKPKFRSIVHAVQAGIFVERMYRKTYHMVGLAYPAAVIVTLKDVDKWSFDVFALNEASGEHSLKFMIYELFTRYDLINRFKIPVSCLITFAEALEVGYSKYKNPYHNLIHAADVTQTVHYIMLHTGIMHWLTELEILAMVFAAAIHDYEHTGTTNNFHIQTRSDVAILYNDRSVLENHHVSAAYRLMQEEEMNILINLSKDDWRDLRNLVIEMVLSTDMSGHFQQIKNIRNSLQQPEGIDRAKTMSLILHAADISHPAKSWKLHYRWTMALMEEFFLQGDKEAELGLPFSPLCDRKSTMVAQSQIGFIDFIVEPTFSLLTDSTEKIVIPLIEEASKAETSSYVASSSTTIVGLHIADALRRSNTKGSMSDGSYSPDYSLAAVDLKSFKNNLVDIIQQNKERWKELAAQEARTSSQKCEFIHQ

`COc1ccc2c([C@H]3CCc4ccc(Cl)cc43)ncnc2c1OC`: in assay [1], the concentration for half-maximal inhibition (IC50) was 4.5 nM.
On the same count and under the same terms, then `COc1cc2ncnc(NC(C)Cc3cc(C)n[nH]3)c2cc1OC` (racemic), with 52 nM.
As for `COc1ccc2c(NC(C)Cc3cc(C)[nH]n3)ncnc2c1OC` (racemic), the IC50 turned out to be 118 nM in assay [2]; 21 nM in assay [1]; 83 nM in [3]; 56 nM in [6]; 101000 nM in assay [7]; 110 nM in assay [8]. Moreover, the IC50 came to 369000 nM in assay [9] and 30300 nM in assay [10]. Besides, the inhibition result in assay [4] and in assay [5] was “Active” each time. For the same compound, the inhibition is 80% in [11]; 80% in [12]; 76% in [13]; 76% in assay [14]; 90% in assay [15]; 90% in assay [16]. Besides, the inhibition in assay [17] and in assay [18] was 90% throughout.
As for `COc1ccc2c(N[C@H](C)Cc3cc(C)[nH]n3)ncnc2c1OC`, the results for the IC50 in assay [2], in [1] and in [3] were 777 nM, 596 nM and 579 nM, respectively.
On to `CCC(CC)Nc1ncnc2c(OC)c(OC)c(OC)cc12`, for which the half-inhibitory concentration (IC50) in assay [1] turned out to be 35 nM.
Same read-out and setting: for `COc1cc2c(NC(C)Cc3cc(C)n[nH]3)ncnc2c(OC)c1OC` (racemic) the value was 27 nM.
